Measured values published in ChEMBL document CHEMBL1129050, “Correlation of anti-HIV potency with lipophilicity in a series of cosalane analogs having normal alkenyl and phosphodiester chains as cholestane replacements” (J Med Chem, 1996).

Legend:
[1] = test system: CEM-SS; test: Effective concentration against HIV-1RF induced cytopathicity in CEM-SS cells; No antiviral activity was observed at concentrations uM; assay type: functional, cell-based, Homo sapiens
Method in brief: (§1)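 CEM-SS cells (5000/well) infected with thawed HIV-1 RF stock at MOI 0.01 in the presence of serially diluted compound (as ammonium salts); 37 °C, 5% CO₂, 6 days. Supernatant assayed for RT activity, p24 and/or infectious virus; cell protection from cytopathic effect read by XTT. EC₅₀ averaged from at least two determinations; compounds tested up to […].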

[2] = test system: CEM-SS; test: Cytotoxic concentration against mock-infected CEM-SS cells; assay type: functional, cell-based; conditions: Homo sapiens
Method in brief: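 Uninfected (mock-infected) CEM-SS cells, exponentially growing, seeded at 5000 cells/well with serially diluted compound (tested as ammonium salts) in complete medium; 37 °C, 5% CO₂, 6 days. Growth/viability by XTT assay; IC₅₀ = 50% cytotoxic concentration, averaged from at least two determinations.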

[3] = test system: CEM-SS; test: Effective concentration against HIV-1RF induced cytopathicity in CEM-SS cells; assay type: functional, cell-based; conditions: Homo sapiens; method in brief: as §1
[4] = test system: CEM-SS; test: Effective concentration against HIV-1RF induced cytopathicity in CEM-SS cells; No antiviral uM; assay type: functional, cell-based, Homo sapiens; method in brief: as §1

Structure (SMILES)	EC50 [1]	IC50 [2] [µM]	EC50 [3] [µM]	EC50 [4]
CCCCCC=C(c1cc(Cl)c(O)c(C(=O)O)c1)c1cc(Cl)c(O)c(C(=O)O)c1	Not Active	> 95	–	–
CC(C)CCCC(C)[C@H]1CC[C@H]2[C@@H]3CCC4C[C@@H](CCC=C(c5cc(Cl)c(O)c(C(=O)O)c5)c5cc(Cl)c(O)c(C(=O)O)c5)CC[C@]4(C)[C@H]3CC[C@]12C (some centres undefined)	–	> 300	3	–
CCCCCCCCCC=C(c1cc(Cl)c(O)c(C(=O)O)c1)c1cc(Cl)c(O)c(C(=O)O)c1	–	> 49	43.2	–
CCCCCCCCCCCCCCOP(=O)(O)OCCC=C(c1cc(Cl)c(O)c(C(=O)O)c1)c1cc(Cl)c(O)c(C(=O)O)c1	–	101	–	Not Active
CCCCC/C=C\C/C=C\CCCCCCCCOP(=O)(O)OCCC=C(c1cc(Cl)c(O)c(C(=O)O)c1)c1cc(Cl)c(O)c(C(=O)O)c1	–	86	51.8	–
CCCCCCCCCCCCCCCC=C(c1cc(Cl)c(O)c(C(=O)O)c1)c1cc(Cl)c(O)c(C(=O)O)c1	–	> 35	19.8	–
O=C(O)c1cc(C(=CCC23CC4CC(CC(C4)C2)C3)c2cc(Cl)c(O)c(C(=O)O)c2)cc(Cl)c1O	–	105	–	Not Active
CCCCCCCC/C=C\CCCCCCCCOP(=O)(O)OCCC=C(c1cc(Cl)c(O)c(C(=O)O)c1)c1cc(Cl)c(O)c(C(=O)O)c1	–	61.3	49	–
O=C(O)c1cc(Cc2cc(Cl)c(O)c(C(=O)O)c2)cc(Cl)c1O	–	> 364	329	–
CCCCCCCCCCCCCCCCCCCCCCCCCCCCCC=C(c1cc(Cl)c(O)c(C(=O)O)c1)c1cc(Cl)c(O)c(C(=O)O)c1	–	> 220	13.1	–
CCCCCCCCCCCCCCCCOP(=O)(O)OCCC=C(c1cc(Cl)c(O)c(C(=O)O)c1)c1cc(Cl)c(O)c(C(=O)O)c1	–	84	–	Not Active
CCCCCCCCCCCCCCCCCCOP(=O)(O)OCCC=C(c1cc(Cl)c(O)c(C(=O)O)c1)c1cc(Cl)c(O)c(C(=O)O)c1	–	74	–	Not Active
